The source made the active and inactive calls. No cut-off for these calls is given here.
Experiments:
[1] = system: FM3A; test: Antiproliferative activity against mouse FM3A cells; type: functional, cell-based
[2] = system: MOLT-4; test: Antiproliferative activity against human Molt4/C8 cells; type: functional, cell-based
How it was run: (§1)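 Tumor cell proliferation assay. IC50 is the compound concentration giving 50% inhibition of proliferation, taken from dose-response curves. Reported as mean ± SE from at least three independent experiments.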

[3] = system: L1210; test: Antiproliferative activity against mouse L1210 cells; type: functional, cell-based; how it was run: as §1
[4] = system: CCRF-CEM; test: Antiproliferative activity against human CEM cells; type: functional, cell-based
[5] = target: Tubulin; test: Inhibition of tubulin polymerization; type: functional, Homo sapiens
How it was run: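 Tubulin assembly assay with tubulin at 10 µM. IC50 taken for inhibition of polymerization.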

[6] = target: Tubulin (Homo sapiens) (UniProt P68371+Q9H4B7+P0DPH7+P68366+Q13509+Q71U36+P04350+Q3ZCM7+P07437+P68363+Q9BQE3+Q6PEY2+Q13885+Q9BVA1+Q9BUF5); test: Inhibition of [3H]colchicine binding to tubulin at 1 uM; type: protein-complex assay
How it was run: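 Binding of [3H]colchicine to tubulin. Tubulin at 1 µM, [3H]colchicine at 5 µM, inhibitor at 1 µM. Read-out is percent inhibition of colchicine binding.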

[7] = system: HL-60; test: Cell cycle arrest in HL60 cells by accumulation at G2/M phase at 20 nM; type: functional, cell-based; details: Homo sapiens
How it was run: (§2)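 HL60 acute myeloblastic leukemia cells exposed to compound for 24 h, then stained with propidium iodide and analyzed by flow cytometry. Populations scored in sub-G0-G1 (apoptotic), G0-G1, S and G2-M phases, relative to untreated control cells.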

[8] = system: HL-60; test: Cell cycle arrest at HL60 cells by accumulation at sub G0/G1 phase at 20 nM; type: functional, cell-based; details: Homo sapiens; how it was run: as §2
[9] = system: HL-60; test: Cell cycle arrest in HL60 cells by accumulation at G2/M phase at 8 nM; type: functional, cell-based; details: Homo sapiens; how it was run: as §2
[10] = system: HL-60; test: Induction of apoptosis in HL60 cells by arrest at sub G0/G1 phase at 8 nM; type: functional, cell-based; details: Homo sapiens; how it was run: as §2
[11] = system: HL-60; test: Cell cycle arrest in HL60 cells by accumulation at S phase at 8 nM; type: functional, cell-based; details: Homo sapiens; how it was run: as §2
[12] = system: HL-60; test: Cell cycle arrest in HL60 cells by accumulation at G2/M phase at 40 nM; type: functional, cell-based; details: Homo sapiens; how it was run: as §2
[13] = system: HL-60; test: Induction of apoptosis in HL60 cells by arrest at sub G0/G1 phase at 15 nM; type: functional, cell-based; details: Homo sapiens; how it was run: as §2
[14] = system: HL-60; test: Cell cycle arrest in HL60 cells by accumulation at G2/M phase at 15 nM; type: functional, cell-based; details: Homo sapiens; how it was run: as §2

IC50 [2] | IC50 [3] | IC50 [4] | IC50 [5] | inhibition [6] | Structure (SMILES) | IC50 [1] | other results
> 10000 nM | > 10000 nM | > 10000 nM |  |  | COc1cc(C(=O)c2sc(-c3ccc(-c4ccccc4)cc3)cc2N)cc(OC)c1OC | > 10000 nM | 
 |  |  | 1300 nM | 77% | COc1cc(C(=O)c2cc(-c3ccccc3)sc2N)cc(OC)c1OC |  | 
250 nM | 370 nM | 270 nM |  |  | COc1cc(C(=O)c2sc(-c3ccc(C(F)(F)F)cc3)cc2N)cc(OC)c1OC | 540 nM | 
8.9 nM | 9.8 nM | 9.4 nM | 1200 nM | 80% | COc1cc(C(=O)c2sc(-c3cccs3)cc2N)cc(OC)c1OC | 1.7 nM | Activity [7]: Active; Activity [8]: Active
18 nM | 45 nM | 19 nM | 1100 nM | 60% | COc1ccc(-c2cc(N)c(C(=O)c3cc(OC)c(OC)c(OC)c3)s2)cc1 | 31 nM | 
110 nM | 100 nM | 99 nM |  |  | COc1cc(C(=O)c2sc(-c3ccc([N+](=O)[O-])cc3)cc2N)cc(OC)c1OC | 64 nM | 
240 nM | 590 nM | 270 nM |  |  | CCOc1ccc(-c2cc(N)c(C(=O)c3cc(OC)c(OC)c(OC)c3)s2)cc1 | 510 nM | 
77 nM | 93 nM | 70 nM |  |  | COc1cc(C(=O)c2sc(-c3ccc(Cl)cc3)cc2N)cc(OC)c1OC | 90 nM | 
5.3 nM | 11 nM | 4.5 nM | 1200 nM | 81% | COc1cc(C(=O)c2sc(-c3ccccc3)cc2N)cc(OC)c1OC | 13 nM | Activity [9]: Active; Activity [10]: Active; Activity [11]: Active; Activity [12]: Active
190 nM | 400 nM | 150 nM |  |  | COc1cc(C(=O)c2sc(-c3ccc(I)cc3)cc2N)cc(OC)c1OC | 420 nM | 
12 nM | 20 nM | 15 nM | 1500 nM | 70% | COc1cc(C(=O)c2sc(-c3ccc(F)cc3)cc2N)cc(OC)c1OC | 16 nM | 
20 nM | 40 nM | 20 nM | 1100 nM | 53% | COc1ccc(-c2cc(N)c(C(=O)c3cc(OC)c(OC)c(OC)c3)s2)cc1OC | 72 nM | 
 |  |  | 1200 nM |  | COc1cccc(-c2cc(C(=O)c3cc(OC)c(OC)c(OC)c3)c(N)s2)c1 |  | 
7.5 nM | 11 nM | 5.9 nM | 970 nM | 74% | COc1cc(C(=O)c2sc(-c3cccc([N+](=O)[O-])c3)cc2N)cc(OC)c1OC | 17 nM | Activity [13]: Active; Activity [14]: Active
 |  |  | 800 nM | 90% | COc1cc(C(=O)c2cc(-c3ccc(C)cc3)sc2N)cc(OC)c1OC |  | 
1200 nM | 2300 nM | 840 nM |  |  | COc1cc(C(=O)c2sc(-c3cc(OC)c(OC)c(OC)c3)cc2N)cc(OC)c1OC | 3500 nM | 
 |  |  | 1100 nM |  | COc1ccc(-c2cc(C(=O)c3cc(OC)c(OC)c(OC)c3)c(N)s2)cc1 |  | 
270 nM | 260 nM | 290 nM |  |  | COc1cc(C(=O)c2sc(-c3ccc(Cl)c(Cl)c3)cc2N)cc(OC)c1OC | 400 nM | 
 |  |  | 860 nM |  | COc1cc(C(=O)c2cc(-c3ccc(F)cc3)sc2N)cc(OC)c1OC |  | 
16 nM | 18 nM | 15 nM | 1100 nM | 80% | COc1cc(C(=O)c2sc(-c3ccc(C)cc3)cc2N)cc(OC)c1OC | 16 nM | 
17 nM | 22 nM | 16 nM | 640 nM | 81% | COc1cccc(-c2cc(N)c(C(=O)c3cc(OC)c(OC)c(OC)c3)s2)c1 | 36 nM | 
88 nM | 180 nM | 110 nM |  |  | COc1cc(C(=O)c2sc(-c3ccncc3)cc2N)cc(OC)c1OC | 150 nM | 
8.8 nM | 12 nM | 9.6 nM | 1300 nM | 81% | COc1cc(C(=O)c2sc(-c3ccsc3)cc2N)cc(OC)c1OC | 3.7 nM | Activity [7]: Active; Activity [8]: Active
17 nM | 20 nM | 16 nM | 1200 nM | 76% | COc1cc(C(=O)c2sc(-c3ccccc3Cl)cc2N)cc(OC)c1OC | 34 nM | 
92 nM | 100 nM | 86 nM |  |  | COc1cc(C(=O)c2sc(-c3ccc(Br)cc3)cc2N)cc(OC)c1OC | 150 nM | 

Structure (SMILES) | IC50 [2] | IC50 [3] | IC50 [4] | IC50 [5] | inhibition [6] | IC50 [1] | other results
COc1ccc(/C=C\c2cc(OC)c(OC)c(OC)c2)cc1O [COMBRETASTATIN A4] | 1.6 nM | 2.8 nM |  |  |  |  | 

From ChEMBL document CHEMBL1137402, “Synthesis and biological evaluation of 2-(3',4',5'-trimethoxybenzoyl)-3-amino 5-aryl thiophenes as a new class of tubulin inhibitors” (J Med Chem, 2006)
